Data on 60 molecules can be found in PubChem BioAssay AID504383 (The Scripps Research Institute Molecular Screening Center, 2011).

SMILES strings stand for the structures. The campaign covered roughly 2,500 compounds. About 1,200 (48%) were called active. So high a share suggests a set chosen from earlier hits. This is one part of the list. Values without a mark were called inactive.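 How the source made its calls: active means mean activation above the low control average plus 3 SD, as set in the primary screen (cut at about 12% in these data); inactive means the rest.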

The target in this assay is Troponin I, cardiac muscle (Homo sapiens) + Troponin T, cardiac muscle (Homo sapiens) + Troponin C, slow skeletal and cardiac muscles (Homo sapiens) (UniProt P19429+P45379+P63316). As to the kind of experiment: calcium sensitizers of cardiac thin filaments – biochemical, IANBD-TnC fluorescence, triplicate, confirmation (AID 504383).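 Further: 0% = DMSO at 0.472 mM calcium and 100% = DMSO at 2.9 mM calcium.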 As to conditions: IANBD-labeled cardiac RTF, Ca2+ sensitivity fluorescence; at 7.2 µM; active compounds read high; scaled from EC20 to saturating calcium; tested at EC20 calcium, 0.472 mM. A digest of the protocol: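 Assay system: labelled regulated thin filaments / Timing: 15 min at 25 °C / Detection: fluorescence intensity of labelled filaments / Measure: fluorescence gain scaled between EC20 and EC100 calcium controls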
For `O=C(O)c1cc(Cl)ccc1-c1ccc(/C=C/c2cc(C(F)(F)F)[nH]c(=O)n2)o1`, the activation was 56.3% (active). Then `CCOc1ccc(-c2nnc(NC(=O)CCCOc3cccc(C)c3)o2)cc1`, with 7.1%; and `CCOc1ccc(N(C(=O)CNC(=O)c2ccco2)C(C(=O)NC2CCCC2)c2ccncc2)cc1` (stereo not given), with 9.24%; and `Cc1cc(NC(=O)COC(=O)C(Cc2ccccc2)NC(=O)c2ccco2)no1` (stereo not given), with 39.2% (active). To `N#CC(C#N)=C1C=C2C=C(N3CCCCCC3)CCC2CC1` (stereo not given) belongs 5.58%; to `CCOC(=O)/C(=C/C=C1\Sc2ccccc2N1CC)C(C)=O`, 190% (active). As to `C=C[C@@](C)(O)CC[C@@H]1[C@@]2(C)CCCC(C)(C)[C@@H]2CC[C@@]1(C)O`, the activation is 6.12%. Consider `COc1ccc(COc2cc(-c3cccc(OC)c3)nc3ccc(NC(=O)c4ccc(C)cc4)cc23)cc1`, for which the activation was 1.71%. As for `CCOC(=O)C1CCCN(C2=NC(=O)/C(=C/c3ccc(O)c(OC)c3)S2)C1` (stereo not given), the activation was -0.88%. Then `COc1ccc(NC(=O)CSc2nncc3ccccc23)cc1`, with 1.45%. Take `Cc1ccccc1-n1c(=O)n(CCc2ccccc2)c(=O)c2[nH]cnc21`: the activation is 8.97%. Turning to `Cn1cccc1/C=C1\SC(=S)N(NC(=O)c2ccc(Cl)cc2)C1=O`, the activation was 16.8% (active).

`CCOC(=O)c1sc(=NC(=O)c2cc(OC)c(OC)c(OC)c2)n(C)c1C`: the activation is 266% (active). To `CCOc1nc(OCC)c2[nH]c(C(=O)O)c(Br)c2n1` belongs 4.87%; to `Cc1ccc(C2C(C(=O)c3cccs3)=C(O)C(=O)N2c2nnc(C)s2)cc1` (stereo not given), 52.5% (active); to `COc1ccc(CCC(=O)N2CCc3ccccc32)cc1`, 6.5%. As for `COc1ccc2nc(C)cc(NCc3ccc(F)cc3)c2c1`, the activation is 10.7%. Then `O=C(CN1CCN(c2ccccc2F)CC1)NCc1ccc(Cl)cc1`, with 13% (active); and `O=c1c(/C=N/Nc2ccccc2)c(Sc2nnnn2-c2ccccc2)nc2ccccn12`, with 2.36%. In the case of `CCN1CCc2c(sc(NC(=O)c3ccc(S(=O)(=O)N(C)c4ccccc4)cc3)c2C(=O)NC)C1`, the activation is 10.6%.

Turning to `N#C/C(=C\c1ccc(O)c(O)c1)C(=O)NCCCc1ccccc1`, the activation is 4.22%. Then `O=C(O)c1cccc([N+](=O)[O-])c1C(=O)Nc1cccc2ccccc12`, with 14.4% (active). Then `Cc1ccc(-c2ccc(CO)o2)cc1N`, with 92.6% (active); and `Cn1c(=O)c2cc(NCc3ccccc3)nnc2n(C)c1=O`, with 13.9% (active). Consider `NC(=O)c1c(Nc2nc3c(F)cccc3s2)sc2c1CCCC2`, for which the activation is -1.65%. Consider `COC(=O)[C@H](Cc1ccccc1)NC(=O)Nc1ccc(OC)cc1`, for which the activation was 4.56%. With `CCOc1cc(/C=C2\NC(=O)NC2=O)cc([N+](=O)[O-])c1O`, the activation is 8.6%. To `CCOC(=O)c1sc(-c2ccc(F)cc2)cc1NC(=O)Nc1ccccc1OC` belongs 37.5% (active); to `COc1cccc(CNC(=O)CCC(=O)N2CC(C)Oc3ccccc32)c1OC` (stereo not given), 4.26%. Then `Cc1ccc(N2C(=O)[C@@H]3[C@H](C2=O)C2CCCN2[C@@H]3C(=O)c2ccccc2)cc1` (stereo not given in full), with 290% (active). Then `Cc1cc(C(=O)NNC(=S)NCc2ccccc2)cs1`, with 7.2%; and `Cc1ccc(C(=O)NN2C(=O)/C(=C/c3cn(C)c4ccccc34)SC2=S)cc1`, with 19.4% (active).

As for `O=C1/C(=C/c2ccc(Br)cc2)Oc2cc(O)ccc21`, the activation is 58.7% (active). To `COc1ccc(-n2c(C)cc(/C=C3\SC(=S)N(Cc4ccco4)C3=O)c2C)cc1` belongs 239% (active); to `CN1CCC[C@@H]1CCNC(=O)c1cccc2c1C(=O)c1ccc(N3CCCC3)cc1S2(=O)=O`, -0.88%. Then `Cn1c(=O)cc(N)n(Cc2ccccc2)c1=O`, with 42.5% (active).

In the case of `Cc1cccc(-n2c(C)cc(C=C3C(=O)c4ccccc4C3=O)c2C)c1`, the activation is 1.06%. To `OCCN(CCO)c1nc(N2CCCCC2)c2nc(N(CCO)CCO)nc(N3CCCCC3)c2n1` belongs 7.69%; to `O=C(O)C1CCCCC1C(=O)Nc1ccc(-c2ccccc2)cc1` (stereo not given), 8.12%. Then `CC1=CC=CN2CC(O)CN=C12` (stereo not given), with 25.4% (active); and `COc1ccc(CNC(=O)C(C#N)c2nc3ccccc3nc2N2CCCC2)cc1` (stereo not given), with 2.74%. To `Cc1cc(/C=C2\NC(=S)N(C)C2=O)ccc1N1CCCC1` belongs 26.1% (active). On to `O=C(c1ccccc1)N1CCCCC1`, for which the activation was 8.78%. To `CC(=O)Nc1sc(/C(C#N)=C/c2ccc(Cl)c(Cl)c2)nc1-c1ccc(C)cc1` belongs -3.28%. For the molecule `COc1cc2c3nnc(-c4ccc(F)cc4)c-3cn(Cc3cccc(C)c3)c2cc1OC`, the activation is 11.1%. To `Cc1cc(C)c2nc(NC(=O)C3CCCO3)sc2c1` (stereo not given) belongs 36.3% (active); to `CC1CC(C)CN(C(=O)COC(=O)CCc2nc3ccccc3c(=O)[nH]2)C1` (stereo not given), 8.84%; to `C=CCn1c(=O)[nH]c2nc3cc(N=CN(C)C)c(C)cc3nc2c1=O`, 69.7% (active). For the molecule `O=c1c(-c2ccc(O)cc2O)coc2cc(O)cc(O)c12`, the activation was 8.85%.

With `CCCCOC(=O)Nc1nnc(C(C)C)s1`, the activation was 617% (active).

For the molecule `COc1cc(N2CCCC2)c(OC)cc1/C=C(/C#N)c1ccc(Br)cc1`, the activation is 12.2% (active). For `Cc1c(O)ccc(/C(Cc2ccc3ccccc3n2)=N\N)c1O`, the activation was 9.3%. Then `NS(=O)(=O)c1cccc(NC(=O)CCc2ccc(S(=O)(=O)N3CCOCC3)cc2)c1`, with 84.4% (active).

With `CN1CCc2c(sc3c2C(=O)NC(c2ccccn2)N3)C1` (stereo not given), the activation is 1.45%. Then `COc1cc(OC)cc(C(=O)NCC(=O)OC2CCOC2=O)c1` (stereo not given), with 17.4% (active); and `Cc1ccc(C)c(N2CCN(C(=O)CN3C(=S)NC(C)(C)CC3C)CC2)c1` (stereo not given), with 42.4% (active); and `O=C1c2cccc3cc([N+](=O)[O-])cc(c23)C(=O)N1CCN1CCCC1`, with 8.4%. For the molecule `Clc1ccccc1N=Nc1ccccn1`, the activation is 9.89%.

On to `CSc1ccc(C2NC(=O)c3c(sc4c3CCN(C)C4)N2)cc1` (stereo not given), for which the activation was 22.9% (active).

For `COc1ccc(/C=N/Nc2ncc(C(F)(F)F)cc2Cl)cc1OC`, the activation is -2.64%.
